Assay results reported in ChEMBL document CHEMBL1129409, “5-HT1D receptor agonist properties of novel 2-[5-[[(trifluoromethyl)sulfonyl]oxy]indolyl]ethylamines and their use as synthetic intermediates” (J Med Chem, 1996).

What was measured:
D(2) dopamine receptor = D(2) dopamine receptor (Rattus norvegicus, UniProt P61169); assay: Binding affinity for rat dopamine D2 receptor expressed in CHO-K1 cells; format: cell-based
How it was run: (§1)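 CHO cell membranes expressing cloned human 5-HT1A, 5-HT1Dα or 5-HT1Dβ receptors, or rat D2 receptors (20-60 µg protein). Radioligands: [3H]-8-OH-DPAT (5-HT1A), [3H]-5-HT (5-HT1D), [3H]U-86170 (D2). Buffers at pH 7.4: 50 mM Tris/5 mM MgCl2 (5-HT1A); the same with 0.1% ascorbic acid (5-HT1D); 20 mM HEPES/10 mM MgSO4 (D2). Nonspecific binding defined with lisuride, serotonin and haloperidol respectively. 11 concentrations in duplicate, 1 h at room temperature (5-HT1D protected from light), filtration.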

Cavia porcellus [1] = assay: Effect of 25 (umol/kg, sc) compound on guinea pig rectal temperature (Hypothermia); format: functional
How it was run: (§2)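 Male guinea pigs housed individually at least 1 h before testing, groups of five. Compound given sc in 0.25% methylcellulose (equimolar citric acid for free bases), 5 mL/kg. Rectal probe inserted 3-4 cm; temperature read before dosing and at 60 min. Reported as change from the 0 min value, mean ± SEM (n=4-5).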

Cavia porcellus [2] = assay: The level of 5-HIAA (hypothalamus) measured by means of HPCL with electrochemical detection methods at 25 (umol/kg, sc); format: functional
How it was run: (§3)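 Male Dunkin-Hartley guinea pigs dosed sc in 0.25% methylcellulose (citric acid added for free bases), 5 mL/kg. Decapitated 60 min after dosing; prefrontal cortex and hypothalamus dissected on ice and stored at -80 °C. 5-HT and 5-HIAA measured by HPLC-electrochemical detection. Expressed as % of vehicle controls, mean ± SEM (n=4-5); ANOVA with Fisher's PLSD.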

Cavia porcellus [3] = assay: The level of 5-HIAA (prefrontal cortex) measured by means of HPCL with electrochemical detection methods at 25 (umol/kg, sc); format: functional; how it was run: as §3
Cavia porcellus [4] = assay: The level of 5-HT (hypothalamus) measured by means of HPCL with electrochemical detection methods at 25 (umol/kg, sc); format: functional; how it was run: as §3
Cavia porcellus [5] = assay: The level of 5-HT (prefrontal cortex) measured by means of HPCL with electrochemical detection methods at 25 (umol/kg, sc); format: functional; how it was run: as §3
[6] = target: T1, 5-hydroxytryptamine receptor 1A (Homo sapiens, UniProt P08908); assay: Compound was tested for binding affinity against cloned human 5-hydroxytryptamine 1A receptor expressed in CHO-K1 cells.; format: cell-based
T1 sequence (P08908 whole entry): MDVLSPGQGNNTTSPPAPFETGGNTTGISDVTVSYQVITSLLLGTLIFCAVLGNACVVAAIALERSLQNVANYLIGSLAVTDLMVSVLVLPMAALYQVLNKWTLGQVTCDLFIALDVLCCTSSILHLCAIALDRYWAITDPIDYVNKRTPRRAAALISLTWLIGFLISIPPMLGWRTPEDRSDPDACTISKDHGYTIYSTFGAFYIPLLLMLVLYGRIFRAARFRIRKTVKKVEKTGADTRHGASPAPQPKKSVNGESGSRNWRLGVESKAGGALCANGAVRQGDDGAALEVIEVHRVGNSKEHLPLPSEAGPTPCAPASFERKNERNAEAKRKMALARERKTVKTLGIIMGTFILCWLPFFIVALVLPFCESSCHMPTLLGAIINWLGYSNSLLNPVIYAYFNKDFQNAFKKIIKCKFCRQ
How it was run: as §1, with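 “protein).” for “protein). Radioligands: [3H]-8-OH-DPAT (5-HT1A), [3H]-5-HT (5-HT1D), [3H]U-86170 (D2).”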

[7] = target: 5-hydroxytryptamine receptor 1B (Homo sapiens, UniProt P28222); assay: Compound was tested for binding affinity against cloned human 5-hydroxytryptamine 1D receptor beta expressed in CHO-K1 cells.; format: cell-based
[8] = target: T2, 5-hydroxytryptamine receptor 1D (Homo sapiens, UniProt P28221); assay: (§4) Compound was tested for binding affinity against cloned human 5-hydroxytryptamine 1D receptor alpha expressed in CHO-K1 cells.; format: cell-based
How it was run: as §1, with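 “protein).” for “protein). Radioligands: [3H]-8-OH-DPAT (5-HT1A), [3H]-5-HT (5-HT1D), [3H]U-86170 (D2).”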

[9] = Distribution coefficient (LogD) of compound reported; format: physicochemical; conditions: octanol/water
How it was run: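 log D calculated with Pallas version 1.2.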

Cavia porcellus [10] = assay: Effect of 50(umol/kg, sc) compound on guinea pig rectal temperature; Hypothermia 0-60 delta degree C; format: functional; how it was run: as §2
Cavia porcellus [11] = assay: The level of 5-HIAA (hypothalamus) measured by means of HPCL with electrochemical detection methods at 50(umol/kg, sc); format: functional; how it was run: as §3
Cavia porcellus [12] = assay: Effect of 12.5 (umol/kg, sc) compound on guinea pig rectal temperature; Hypothermia 0-60 delta degree C; format: functional; how it was run: as §2
Cavia porcellus [13] = assay: The level of 5-HIAA (prefrontal cortex) measured by means of HPCL with electrochemical detection methods at 50(umol/kg, sc); format: functional; how it was run: as §3
Cavia porcellus [14] = assay: The level of 5-HT (hypothalamus) measured by means of HPCL with electrochemical detection methods at 50(umol/kg, sc); format: functional; how it was run: as §3
Cavia porcellus [15] = assay: The level of 5-HT (prefrontal cortex) measured by means of HPCL with electrochemical detection methods at 50(umol/kg, sc); format: functional; how it was run: as §3
[16] = target: T2, 5-hydroxytryptamine receptor 1D; assay: Displacement of [3H]-5-HT from human 5-hydroxytryptamine 1D receptor alpha expressed in HEK 293 cells; format: cell-based, HEK293
How it was run: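 HEK 293 microsomal membranes expressing human 5-HT1Dα or 5-HT1Dβ, in 50 mM Tris-HCl buffer with 4 mM CaCl2, 0.1% ascorbic acid, pargyline and leupeptine. [3H]-5-HT (final 0.01-150 nM) incubated with membranes and displacer for 30 min at 25 °C. Glass-fibre filtration, then scintillation counting. Nonspecific binding taken with 10^-5 M 5-HT. Nonlinear least-squares fitting (EBDA/LIGAND); mean ± SEM, n=3.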

[17] = target: T2, 5-hydroxytryptamine receptor 1D; assay: as §4; format: cell-based; how it was run: as §1; remark: listed apart in the source
[18] = target: T2, 5-hydroxytryptamine receptor 1D; assay: Ratio of receptor binding affinities of 5-hydroxytryptamine 1D receptor alpha vs 5-hydroxytryptamine 1D receptor beta

T2 sequence (P28221 whole entry): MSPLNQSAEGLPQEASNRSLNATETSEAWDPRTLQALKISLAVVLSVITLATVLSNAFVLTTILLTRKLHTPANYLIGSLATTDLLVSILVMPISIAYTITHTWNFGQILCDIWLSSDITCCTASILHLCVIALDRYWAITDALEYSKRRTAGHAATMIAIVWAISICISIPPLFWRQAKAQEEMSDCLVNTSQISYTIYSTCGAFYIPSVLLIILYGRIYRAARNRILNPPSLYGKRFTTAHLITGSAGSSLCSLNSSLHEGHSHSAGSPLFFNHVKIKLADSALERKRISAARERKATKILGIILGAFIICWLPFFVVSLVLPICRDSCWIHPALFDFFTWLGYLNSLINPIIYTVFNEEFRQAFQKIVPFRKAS
Chain of D(2) dopamine receptor (P61169 whole entry): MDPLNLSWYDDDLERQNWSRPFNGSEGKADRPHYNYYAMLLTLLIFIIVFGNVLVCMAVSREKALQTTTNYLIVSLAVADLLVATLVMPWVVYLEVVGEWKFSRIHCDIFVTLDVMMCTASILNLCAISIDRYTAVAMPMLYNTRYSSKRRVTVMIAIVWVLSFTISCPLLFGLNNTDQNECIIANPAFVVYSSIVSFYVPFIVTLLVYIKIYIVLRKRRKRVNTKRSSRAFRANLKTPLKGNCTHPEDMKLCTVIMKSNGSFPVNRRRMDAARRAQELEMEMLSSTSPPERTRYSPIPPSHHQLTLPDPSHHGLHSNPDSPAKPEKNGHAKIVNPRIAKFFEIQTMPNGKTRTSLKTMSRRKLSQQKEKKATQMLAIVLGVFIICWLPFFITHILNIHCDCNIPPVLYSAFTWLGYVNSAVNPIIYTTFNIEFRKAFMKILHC
Chain of 5-hydroxytryptamine receptor 1B (P28222 whole entry): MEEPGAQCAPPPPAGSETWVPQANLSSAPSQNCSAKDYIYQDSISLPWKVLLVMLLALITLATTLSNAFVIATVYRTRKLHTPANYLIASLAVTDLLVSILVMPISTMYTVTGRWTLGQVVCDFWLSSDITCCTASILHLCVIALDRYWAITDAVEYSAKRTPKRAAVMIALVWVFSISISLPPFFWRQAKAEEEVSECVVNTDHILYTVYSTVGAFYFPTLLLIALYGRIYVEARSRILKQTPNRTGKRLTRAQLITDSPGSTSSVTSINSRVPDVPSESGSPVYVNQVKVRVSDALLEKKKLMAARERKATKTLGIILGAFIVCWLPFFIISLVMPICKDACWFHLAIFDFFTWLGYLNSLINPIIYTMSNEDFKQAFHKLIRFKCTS

Row | Compound | Ki (D(2) dopamine receptor) | Ki [6] | Ki [7] | Ki [8] | logD [9] | IC50 [16] | IC50 [17] | other results
1 | CNS(=O)(=O)Cc1ccc2[nH]cc(CCN(C)C)c2c1 | > 218 nM | – | – | – | – | – | – | Others (Cavia porcellus [1]): -0.14; Others (Cavia porcellus [2]): 133%; Others (Cavia porcellus [3]): 129%; Others (Cavia porcellus [4]): 122%; Others (Cavia porcellus [5]): 119%
2 | COc1ccc(CNC(=O)/C=C/c2ccc3[nH]cc(CCN(C)C)c3c2)cc1 | – | 1.3 nM | 0.2 nM | 0.3 nM | 1.71 | – | – | Others (Cavia porcellus [10]): -2.62; Others (Cavia porcellus [11]): 49%; Others (Cavia porcellus [12]): -1.62; Others (Cavia porcellus [13]): 37%; Others (Cavia porcellus [14]): 121%; Others (Cavia porcellus [15]): 94%
3 | CCCN(CCC)CCc1c[nH]c2ccc(O)cc12 | – | – | – | – | 1.24 | 820 nM | 820 nM | –
4 | NCCc1c[nH]c2ccc(OS(=O)(=O)C(F)(F)F)cc12 | 658 nM | 18 nM | 14 nM | 2.8 nM | -0.24 | – | – | Ratio [18]: 5
5 | CN(C)CCc1c[nH]c2ccc(OCc3ccccc3)cc12 | – | – | – | – | 2.28 | 25 nM | 76 nM | –
6 | CCCN(CCC)CCc1c[nH]c2ccc(OCc3ccccc3)cc12 | – | – | – | – | 3.08 | 470 nM | 470 nM | –
